Laboratory results published in PMC10238757 (Pharmacology Research & Perspectives, 2023).

Columns and labels:
[1] = Multiple ascending dose; type: in vivo, human; conditions: for half-life / AUC(0-t) / Cmax / concentration at 24 h / Tmax / concentration at 168 h: human, plasma, oral; for Cmax: C max; for Cmax / concentration at 24 h / concentration at 168 h: ng/mL GM (%CVb); for concentration at 24 h / concentration at 168 h: C trough; for Tmax: t max, h median (range)
Procedure, shortened: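 Healthy participants, double-blind and placebo-controlled, cohorts of 10 randomized 7:3. Oral doses after a moderate-fat meal: 25–100 mg QD for 14 days (18 days at top dose), or 500 mg QW ×3. Trough taken pre-dose at end of interval (24 h QD, 168 h QW). Plasma followed to 360 h; LLOQ 10 ng/mL. Non-compartmental PK; accumulation ratios Day 14, 15 or 18 vs Day 1; geometric means with CVb.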

[2] = system: HIV-1; conditions: cited from earlier work
[3] = Single ascending dose; type: in vivo, human
Procedure, shortened: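 Healthy participants, double-blind cross-over between 2 cohorts of 9, randomized 6:3 drug:placebo each period. Single oral doses of 10–800 mg right after a moderate-fat breakfast (600 calories, 30% fat). Plasma sampled to 360 h (protocol first set 96 h); LLOQ 10 ng/mL. Non-compartmental analysis; dose proportionality by power model.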

[4] = system: dogs; assay: Dose ranging and good laboratory practice toxicology studies in dogs; type: in vivo
[5] = Relative bioavailability and food effect; type: in vivo, human; conditions: 100 mg; for Tmax: human, plasma, oral, Median t max
Procedure, shortened: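 Open-label, single-dose, 3-period cross-over; 17 healthy participants; washout ≥24 days. Each received 100 mg oral as PiB fed, tablet fed or tablet fasted. Overnight fast ≥9.5 h before and ≥4 h after dosing; fed arms got a moderate-fat meal 25 min pre-dose. Non-compartmental PK. Log_e PK parameters fitted by mixed-effect models (fed/fasted, tablet/PiB fixed; participant random). Back-transformed 90% CIs for AUC_0‐24, AUC_0‐∞, Cmax.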

[6] = system: healthy participants; assay: Safety and tolerability, relative bioavailability and food effect; type: in vivo, human
Procedure, shortened: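 AEs in healthy participants given oral test compound or placebo, recorded with grade and relation to treatment. Laboratory analyses, clinical parameters and suicidality were also monitored. Observation ran 360 h after dosing. Summaries were descriptive, with no formal statistics; parts 1–2 blinded and placebo-controlled, part 3 open-label.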

C=C(C)[C@@H]1CC[C@]2(NCCN3CCS(=O)(=O)CC3)CC[C@]3(C)[C@H](CC[C@@H]4[C@@]5(C)CC=C(C6=CC[C@@](COc7ncccc7C#N)(C(=O)O)CC6)C(C)(C)[C@@H]5CC[C@]43C)[C@@H]12 [GSK'937]
Accumulation ratio of C trough GM (%CVb) ([1]; 25 mg QD, Day 14/Day 1): 6.58 (31.4)
Accumulation ratio of C trough GM (%CVb) ([1]; 50 mg QD, Day 14/Day 1): 5.25 (35.7)
Accumulation ratio of C trough GM (%CVb) ([1]; 100 mg QD, Day 18/Day 1): 9.39 (72.5)
accumulation in exposure following repeat dosing ([1]; 500 mg QW (weekly)): ~ 1.7 fold
Accumulation ratio of AUC0-t GM (%CVb) ([1]; 500 mg QW, Day 15/Day 1): 1.76 (27.0)
Accumulation ratio of C max GM (%CVb) ([1]; 500 mg QW, Day 15/Day 1): 1.68 (26.9)
Accumulation ratio of C trough GM (%CVb) ([1]; 500 mg QW, Day 15/Day 1): 1.82 (33.8)
time after final dose at which still detectable ([1]; all part 2 participants): 360 h
half-life [1]: 72.2 to 85.8 h
AUC(0-t) ([1]; 25 mg): 1890 ng·h/mL
half-life ([1]; 25 mg): 85.8 h
Cmax ([1]; 25 mg, 25 mg QD, Day 1): 132 ng/mL
Cmax ([1]; 25 mg, 25 mg QD, Day 14): 766 ng/mL
concentration at 24 h ([1]; 25 mg, 25 mg QD, Day 1, 24 h): 89.3 ng/mL
concentration at 24 h ([1]; 25 mg, 25 mg QD, Day 14, 24 h): 588 ng/mL
Tmax ([1]; 25 mg, 25 mg QD, Day 1): 9 h
Tmax ([1]; 25 mg, 25 mg QD, Day 14): 6.95 h
AUC(0-t) ([1]; 50 mg): 3560 ng·h/mL
half-life ([1]; 50 mg): 72.2 h
Cmax ([1]; 50 mg, 50 mg QD, Day 1): 232 ng/mL
Cmax ([1]; 50 mg, 50 mg QD, Day 14): 1150 ng/mL
concentration at 24 h ([1]; 50 mg, 50 mg QD, Day 1, 24 h): 189 ng/mL
concentration at 24 h ([1]; 50 mg, 50 mg QD, Day 14, 24 h): 990 ng/mL
Tmax ([1]; 50 mg, 50 mg QD, Day 1): 8 h
Tmax ([1]; 50 mg, 50 mg QD, Day 14): 7.03 h
AUC(0-t) ([1]; 100 mg): 5890 ng·h/mL
half-life ([1]; 100 mg): 78.5 h
Cmax ([1]; 100 mg, 100 mg QD, Day 1): 375 ng/mL
Cmax ([1]; 100 mg, 100 mg QD, Day 14): 2680 ng/mL
Cmax ([1]; 100 mg, 100 mg QD, Day 18): 2750 ng/mL
concentration at 24 h ([1]; 100 mg, 100 mg QD, Day 1, 24 h): 272 ng/mL
concentration at 24 h ([1]; 100 mg, 100 mg QD, Day 14, 24 h): 2420 ng/mL
concentration at 24 h ([1]; 100 mg, 100 mg QD, Day 18, 24 h): 2460 ng/mL
Tmax ([1]; 100 mg, 100 mg QD, Day 1): 9 h
Tmax ([1]; 100 mg, 100 mg QD, Day 14): 7.49 h
Tmax ([1]; 100 mg, 100 mg QD, Day 18): 9.01 h
half-life ([1]; 500 mg): 74.5 h
Cmax ([1]; 500 mg, 500 mg QW, Day 1): 1110 ng/mL
Cmax ([1]; 500 mg, 500 mg QW, Day 8): 2320 ng/mL
Cmax ([1]; 500 mg, 500 mg QW, Day 15): 1860 ng/mL
concentration at 168 h ([1]; 500 mg, 500 mg QW, Day 1, 168 h): 251 ng/mL
concentration at 168 h ([1]; 500 mg, 500 mg QW, Day 8, 168 h): 498 ng/mL
concentration at 168 h ([1]; 500 mg, 500 mg QW, Day 15, 168 h): 455 ng/mL
Tmax ([1]; 500 mg, 500 mg QW, Day 1): 9.88 h
Tmax ([1]; 500 mg, 500 mg QW, Day 8): 10 h
Tmax ([1]; 500 mg, 500 mg QW, Day 15): 10 h
potency in vitro [2]: low nanomolar
t max, h median (range) ([3]; SAD 800 mg): 18.08 (12.1–24.1) h
time up to which concentrations were quantifiable ([3]; after the 10-mg dose): up to 96 h
time up to which concentrations were quantifiable ([3]; after the 30-mg dose, 5 of 6 participants): ≤ 264 h
time up to which concentrations were quantifiable ([3]; all other doses except 1 individual in the 80-mg cohort): ≤ 360 h
AUC(0-t) ([3]; human, plasma, oral, 10 mg): 2490 ng·h/mL
Cmax ([3]; human, plasma, oral, 10 mg): 39.2 ng/mL
Tmax ([3]; human, plasma, oral, 10 mg, t max, h median (range), SAD 10 mg): 6.98 h
Cmax ([3]; human, plasma, oral, 30 mg): 127 ng/mL
half-life ([3]; human, plasma, oral, 30 mg, t 1/2 GM (%CVb), SAD 30 mg): 75.9 h
Tmax ([3]; human, plasma, oral, 30 mg, t max, h median (range), SAD 30 mg): 8 h
Cmax ([3]; human, plasma, oral, 80 mg): 310 ng/mL
half-life ([3]; human, plasma, oral, 80 mg, t 1/2 GM (%CVb), SAD 80 mg): 79.1 h
Tmax ([3]; human, plasma, oral, 80 mg, t max, h median (range), SAD 80 mg): 7.98 h
Cmax ([3]; human, plasma, oral, 160 mg): 529 ng/mL
half-life ([3]; human, plasma, oral, 160 mg, t 1/2 GM (%CVb), SAD 160 mg): 91.8 h
Tmax ([3]; human, plasma, oral, 160 mg, t max, h median (range), SAD 160 mg): 7.95 h
Cmax ([3]; human, plasma, oral, 320 mg): 1010 ng/mL
half-life ([3]; human, plasma, oral, 320 mg, t 1/2 GM (%CVb), SAD 320 mg): 96.8 h
Tmax ([3]; human, plasma, oral, 320 mg, t max, h median (range), SAD 320 mg): 6.99 h
Cmax ([3]; human, plasma, oral, 640 mg): 1460 ng/mL
half-life ([3]; human, plasma, oral, 640 mg, t 1/2 GM (%CVb), SAD 640 mg): 82.6 h
Tmax ([3]; human, plasma, oral, 640 mg, t max, h median (range), SAD 640 mg): 7 h
Cmax ([3]; human, plasma, oral, 800 mg): 2860 ng/mL
half-life ([3]; human, plasma, oral, 800 mg, t 1/2 GM (%CVb), SAD 800 mg): 67.4 h
Tmax ([3]; human, plasma, oral, 800 mg, t max, h median (range), SAD 800 mg): 18 h
Tmax ([3]; human, plasma, oral, Median t max, all single doses except the 800-mg dose): 7 to 8 h
half-life ([3]; human, plasma, oral, t 1/2, range across doses, part 1 single doses): 67 to 97 h
half-life ([3]; human, plasma, oral, terminal phase half-life, all doses following single and repeat dosing): ~72 h
lowest observed adverse effect level [4]: 3 mg/kg
increase in C max, tablet versus PiB ([5]; fed): approximately 37%
increase in bioavailability by AUC0-24, tablet versus PiB ([5]; fed): 38%
increase in bioavailability by AUC0-∞, tablet versus PiB ([5]; fed): 35%
Tmax ([5]; 100 mg PiB fed): 9 h
Tmax ([5]; 100 mg tablet fasted): 6 h
Tmax ([5]; both tablet and PiB formulations under fed conditions): 8 to 9 h
exposure in fed versus fasted states ([5]; tablet): > 2 fold
Abdominal pain, n occurrences (% of cohort) ([6]; 100 mg PiB fed, N=15): 0
All-cause AEs Grade 2, n occurrences (% of cohort) ([6]; 100 mg PiB fed, N=15): 0
All-cause AEs Grade 3/4, n occurrences (% of cohort) ([6]; 100 mg PiB fed, N=15): 0
All-cause AEs, n occurrences (% of cohort) ([6]; 100 mg PiB fed, N=15): 2 (13)
Constipation, n occurrences (% of cohort) ([6]; 100 mg PiB fed, N=15): 0
Diarrhea, n occurrences (% of cohort) ([6]; 100 mg PiB fed, N=15): 0
Drug-related AEs Grade 2, n occurrences (% of cohort) ([6]; 100 mg PiB fed, N=15): 0
Drug-related AEs Grade 3/4, n occurrences (% of cohort) ([6]; 100 mg PiB fed, N=15): 0
Drug-related AEs, n occurrences (% of cohort) ([6]; 100 mg PiB fed, N=15): 0
Headache, n occurrences (% of cohort) ([6]; 100 mg PiB fed, N=15): 0
MDSD, n occurrences (% of cohort) ([6]; 100 mg PiB fed, N=15): 0
Abdominal pain, n occurrences (% of cohort) ([6]; 100 mg tablet fasted, N=15): 0
All-cause AEs Grade 2, n occurrences (% of cohort) ([6]; 100 mg tablet fasted, N=15): 2 (13)
All-cause AEs Grade 3/4, n occurrences (% of cohort) ([6]; 100 mg tablet fasted, N=15): 0
All-cause AEs, n occurrences (% of cohort) ([6]; 100 mg tablet fasted, N=15): 7 (40)
Constipation, n occurrences (% of cohort) ([6]; 100 mg tablet fasted, N=15): 0
Diarrhea, n occurrences (% of cohort) ([6]; 100 mg tablet fasted, N=15): 0
Drug-related AEs Grade 2, n occurrences (% of cohort) ([6]; 100 mg tablet fasted, N=15): 0
Drug-related AEs Grade 3/4, n occurrences (% of cohort) ([6]; 100 mg tablet fasted, N=15): 0
Drug-related AEs, n occurrences (% of cohort) ([6]; 100 mg tablet fasted, N=15): 0
Headache, n occurrences (% of cohort) ([6]; 100 mg tablet fasted, N=15): 2 (13)
MDSD, n occurrences (% of cohort) ([6]; 100 mg tablet fasted, N=15): 0
Abdominal pain, n occurrences (% of cohort) ([6]; 100 mg tablet fed, N=17): 0
All-cause AEs Grade 2, n occurrences (% of cohort) ([6]; 100 mg tablet fed, N=17): 3 (12)
All-cause AEs Grade 3/4, n occurrences (% of cohort) ([6]; 100 mg tablet fed, N=17): 0
All-cause AEs, n occurrences (% of cohort) ([6]; 100 mg tablet fed, N=17): 7 (24)
Constipation, n occurrences (% of cohort) ([6]; 100 mg tablet fed, N=17): 0
Diarrhea, n occurrences (% of cohort) ([6]; 100 mg tablet fed, N=17): 0
Drug-related AEs Grade 2, n occurrences (% of cohort) ([6]; 100 mg tablet fed, N=17): 0
Drug-related AEs Grade 3/4, n occurrences (% of cohort) ([6]; 100 mg tablet fed, N=17): 0
Drug-related AEs, n occurrences (% of cohort) ([6]; 100 mg tablet fed, N=17): 0
Headache, n occurrences (% of cohort) ([6]; 100 mg tablet fed, N=17): 2 (12)
MDSD, n occurrences (% of cohort) ([6]; 100 mg tablet fed, N=17): 0
AEs considered drug- or treatment-related ([6]; part 3): None
changes in laboratory analyses, clinical parameters, or suicidality ([6]; part 3): No significant changes
deaths or SAEs ([6]; part 3): No deaths or SAEs occurred
participants reporting AEs, n of 17 ([6]; part 3 (41%)): 7
